According to ChEMBL document CHEMBL4428051, “Preclinical Activity of New [1,2]Oxazolo[5,4-e]isoindole Derivatives in Diffuse Malignant Peritoneal Mesothelioma” (J Med Chem, 2016):
pIC50: −log10 of the molar value. Calls of active or inactive are those of the source. The calls are words filed in the database; no cut-off is given here.

Assays:
[1] = tested on: Panel NCI-60 (60 carcinoma cell lines); assay: Growth inhibition of human NCI60 cells at 10^-4 to 10^-8 M after 48 hrs by sulforhodamine B assay; type: functional, cell-based
[2] = species: Homo sapiens; assay: Cell cycle arrest in human MP4 cells assessed as accumulation at G2/M phase at IC50 after 48 to 72 hrs by propidium iodide staining-based flow cytometric method; type: functional
Summary of the method: (§1)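 Cells exposed to drug or 1% (v/v) DMSO control for 48 and 72 h. Adherent and floating cells fixed in 70% EtOH, then stained 30 min at 4 °C with propidium iodide 50 μg/mL, RNase and 0.05% Nonidet-P40 in PBS. Flow cytometry read ≥30000 events; G1, S and G2/M percentages fitted with the Modfit model; mean of three independent experiments.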

[3] = species: Homo sapiens; assay: Cell cycle arrest in human STO cells assessed as decrease in cell levels at G1 phase at IC50 after 48 to 72 hrs by propidium iodide staining-based flow cytometric method; type: functional; summary of the method: as §1
[4] = target: T1, Tubulin (Sus scrofa) (UniProt P02554+P02550); assay: Induction of GTP-induced porcine tubulin polymerization at 10 uM measured every minute up to 60 mins relative to control; type: protein assay
T1 sequence (P02550 whole entry, looked up): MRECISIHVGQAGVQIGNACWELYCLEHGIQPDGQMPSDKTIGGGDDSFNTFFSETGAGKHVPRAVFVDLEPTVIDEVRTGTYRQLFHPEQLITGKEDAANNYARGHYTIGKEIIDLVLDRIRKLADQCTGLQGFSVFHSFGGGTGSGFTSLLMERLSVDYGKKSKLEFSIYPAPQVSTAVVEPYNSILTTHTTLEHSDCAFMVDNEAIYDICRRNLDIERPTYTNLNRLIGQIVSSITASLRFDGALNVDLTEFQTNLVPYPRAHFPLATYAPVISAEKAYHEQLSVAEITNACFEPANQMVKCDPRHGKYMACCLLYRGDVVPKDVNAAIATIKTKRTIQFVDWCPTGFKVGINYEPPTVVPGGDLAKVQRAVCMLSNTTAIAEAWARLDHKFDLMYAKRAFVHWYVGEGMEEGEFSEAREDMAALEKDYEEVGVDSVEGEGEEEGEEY
T1 sequence (P02554 whole entry, looked up): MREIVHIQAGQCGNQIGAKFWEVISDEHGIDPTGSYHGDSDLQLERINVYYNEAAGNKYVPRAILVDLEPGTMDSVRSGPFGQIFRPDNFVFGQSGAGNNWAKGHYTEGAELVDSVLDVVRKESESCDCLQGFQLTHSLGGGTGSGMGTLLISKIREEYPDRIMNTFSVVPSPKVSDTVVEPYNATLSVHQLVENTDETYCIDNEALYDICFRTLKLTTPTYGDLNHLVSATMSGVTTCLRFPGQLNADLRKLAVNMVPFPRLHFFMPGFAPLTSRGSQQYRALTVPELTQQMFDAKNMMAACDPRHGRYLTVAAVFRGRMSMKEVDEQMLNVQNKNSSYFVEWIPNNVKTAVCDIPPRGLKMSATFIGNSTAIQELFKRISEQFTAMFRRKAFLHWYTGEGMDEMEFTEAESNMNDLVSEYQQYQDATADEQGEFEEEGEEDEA
Summary of the method: (§2)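 Test agent or taxol/vinorelbine was added at 10 μmol/L. Polymerization was started at 37 °C and followed by absorbance at 340 nm every minute up to 60 min.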

[5] = species: Homo sapiens; assay: Cell cycle arrest in human STO cells assessed as accumulation at G2/M phase at IC50 after 48 to 72 hrs by propidium iodide staining-based flow cytometric method; type: functional; summary of the method: as §1
[6] = species: Homo sapiens; assay: Cell cycle arrest in human STO cells assessed as decrease in cell levels at S phase at IC50 after 48 to 72 hrs by propidium iodide staining-based flow cytometric method; type: functional; summary of the method: as §1
[7] = species: Homo sapiens; assay: Cell cycle arrest in human MP4 cells assessed as decrease in cell levels at G1 phase at IC50 after 48 to 72 hrs by propidium iodide staining-based flow cytometric method; type: functional; summary of the method: as §1
[8] = species: Homo sapiens; assay: Cell cycle arrest in human MP4 cells assessed as decrease in cell levels at S phase at IC50 after 48 to 72 hrs by propidium iodide staining-based flow cytometric method; type: functional; summary of the method: as §1
[9] = Cell cycle arrest in human STO cells assessed as mitotic cells at 1 nM after 72 hrs by MPM2 staining-based fluorescence microscopic analysis relative to control; type: functional
[10] = Cell cycle arrest in human MP8 cells assessed as mitotic cells at 18 nM after 72 hrs by MPM2 staining-based fluorescence microscopic analysis relative to control; type: functional
[11] = target: T1, Tubulin (Sus scrofa); assay: Inhibition of GTP-induced porcine tubulin polymerization at 10 uM measured every minute up to 60 mins relative to control; type: protein assay; summary of the method: as §2
[12] = Cell cycle arrest in human MP8 cells assessed as mitotic cells at 13 nM after 72 hrs by MPM2 staining-based fluorescence microscopic analysis relative to control; type: functional
[13] = target: T2, Tubulin (Homo sapiens) (UniProt P68371+Q9H4B7+P0DPH7+P68366+Q13509+Q71U36+P04350+Q3ZCM7+P07437+P68363+Q9BQE3+Q6PEY2+Q13885+Q9BVA1+Q9BUF5); assay: Inhibition of tubulin polymerization in human STO cells at 2 nM after 24 hrs by Western blot analysis relative to soluble fraction of tubulin; type: cell-based
[14] = target: T2, Tubulin (Homo sapiens); assay: Inhibition of tubulin polymerization in human MP4 cells at 10 nM after 24 hrs by Western blot analysis relative to soluble fraction of tubulin; type: cell-based
[15] = Cell cycle arrest in human STO cells assessed as mitotic cells at 2 nM after 72 hrs by MPM2 staining-based fluorescence microscopic analysis relative to control; type: functional
[16] = species: Homo sapiens; assay: Cell cycle arrest in human MP4 cells assessed as accumulation at G2/M phase at IC50 to IC80 by propidium iodide staining-based flow cytometric method; type: functional; conditions: TDE = time-dependent effect; summary of the method: as §1
[17] = species: Homo sapiens; assay: Cell cycle arrest in human MP4 cells assessed as decrease in cell levels at S phase at IC50 to IC80 after 48 to 72 hrs by propidium iodide staining-based flow cytometric method; type: functional; summary of the method: as §1
[18] = target: T2, Tubulin (Homo sapiens); assay: Inhibition of tubulin polymerization in human MP4 cells at IC50 after 24 hrs by Western blot analysis relative to soluble fraction of tubulin; type: cell-based
[19] = species: Homo sapiens; assay: Induction of apoptosis in human STO cells assessed as increase in caspase-3 catalytic activity by measuring DEVD-pNA hydrolysis at IC50 to IC80 by spectrofluorometric method; type: functional, cell-based; conditions: TDE = time-dependent effect
[20] = Growth inhibition of human MP8 cells after 72 hrs by MTS assay; type: functional; conditions: MP8, 72 h
Summary of the method: (§3)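 DMPM lines were kept in DMEM F12 with 10% heat-inactivated FBS at 37 °C, 5% CO₂. 4500 cells/well were plated 24 h, then exposed 72 h to 0.1−100 μM; vehicle was 0.01% DMSO. MTS read at OD 490 nm and expressed as % of DMSO-treated cells. Eight replicates per condition, ≥3 independent repeats. IC50 and IC80 were taken graphically from dose–response curves.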

[21] = species: Homo sapiens; assay: Induction of apoptosis in human MP4 cells assessed as increase in caspase-3 catalytic activity by measuring DEVD-pNA hydrolysis at IC50 to IC80 by spectrofluorometric method; type: functional, cell-based; conditions: TDE = time-dependent effect
[22] = target: T2, Tubulin (Homo sapiens); assay: Inhibition of tubulin polymerization in human STO cells at IC50 after 24 hrs by Western blot analysis relative to soluble fraction of tubulin; type: cell-based
[23] = species: Homo sapiens; assay: Cell cycle arrest in human STO cells assessed as accumulation at G2/M phase at IC50 to IC80 by propidium iodide staining-based flow cytometric method; type: functional; conditions: TDE = time-dependent effect; summary of the method: as §1
[24] = Induction of apoptosis in human MP4 cells assessed as increase in caspase-3 catalytic activity by measuring DEVD-pNA hydrolysis at IC80 after 72 hrs by spectrofluorometric method relative to control; type: functional
Summary of the method: (§4)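 STO and MP4 cells were exposed 72 h to drug or to 1% (v/v) DMSO control, then washed, pelleted and lysed. Total protein was mixed with DEVD-pNA for 1 h at 37 °C. Hydrolysis was read fluorometrically, ex 380/em 460 nm, as relative fluorescence units. Mean of three independent experiments.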

[25] = Cell cycle arrest in human STO cells assessed as mitotic cells at IC50 after 72 hrs by MPM2 staining-based fluorescence microscopic analysis relative to control; type: functional
[26] = species: Homo sapiens; assay: Cell cycle arrest in human STO cells assessed as decrease in cell levels at G1 phase at IC50 to IC80 after 48 to 72 hrs by propidium iodide staining-based flow cytometric method; type: functional; summary of the method: as §1
[27] = Cell cycle arrest in human MP8 cells assessed as mitotic cells at IC50 after 72 hrs by MPM2 staining-based fluorescence microscopic analysis relative to control; type: functional
[28] = Toxicity in athymic nude mouse xenografted with human STO cells assessed as mortality at 5 mg/kg, ip administrated every 7 days for 4 weeks starting from day 10 post tumor implantation; type: organism-based; conditions: in vivo
Summary of the method: (§5)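 Female nude mice, 6−8 weeks old, with 10⁷ exponentially growing STO cells injected subcutaneously into the right flank. Eight mice per group, randomly assigned to vehicle control or treatment. Compound was given ip in 10% DMSO / 90% saline. Tumor diameters were measured weekly by caliper.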

[29] = Induction of apoptosis in human STO cells assessed as increase in caspase-3 catalytic activity by measuring DEVD-pNA hydrolysis at IC80 after 72 hrs by spectrofluorometric method relative to control; type: functional; summary of the method: as §4
[30] = Antitumor activity against human STO cells xenografted in athymic nude mouse assessed as tumor growth inhibition at 5 mg/kg, ip administrated every 7 days for 4 weeks starting from day 10 post tumor implantation relative to control; type: functional; conditions: read-out: TGI
Summary of the method: (§6)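 Female nude mice, 6−8 weeks old, given 10⁷ exponentially growing STO cells s.c. in the right flank; 8 mice/group. Drug in 10% DMSO/90% saline, 5 mg/kg ip q7dx4 from day 10 after inoculum; controls got vehicle. Tumour diameters caliper-measured weekly, TV = d²×D/2, TVI% = 100 − (mean TV treated/mean TV control × 100). Ki67 staining on formalin-fixed paraffin sections of tumours after the last treatment.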

[31] = tested on: Homo sapiens; assay: Antitumor activity against human STO cells xenografted in athymic nude mouse assessed as suppression of cell proliferation at 5 mg/kg, ip administrated every 7 days for 4 weeks starting from day 10 post tumor implantation measured post last dose by Ki67 immunohistochemical staining-based assay; type: functional, organism-based; summary of the method: as §6
[32] = species: Homo sapiens; assay: Cell cycle arrest in human MP4 cells assessed as decrease in cell levels at G1 phase at IC50 to IC80 after 48 to 72 hrs by propidium iodide staining-based flow cytometric method; type: functional; summary of the method: as §1
[33] = Toxicity in athymic nude mouse xenografted with human STO cells assessed as drug tolerance at 5 mg/kg, ip administrated every 7 days for 4 weeks starting from day 10 post tumor implantation; type: organism-based; conditions: in vivo; summary of the method: as §5
[34] = species: Homo sapiens; assay: Cell cycle arrest in human STO cells assessed as decrease in cell levels at S phase at IC50 to IC80 after 48 to 72 hrs by propidium iodide staining-based flow cytometric method; type: functional; summary of the method: as §1
[35] = Growth inhibition of human MP4 cells after 72 hrs by MTS assay; type: functional; summary of the method: as §3
[36] = tested on: WI-38; assay: Growth inhibition of human WI38 cells after 72 hrs by MTS assay; type: cell-based; conditions: WI-38, 72 h
[37] = Growth inhibition of human STO cells after 72 hrs by MTS assay; type: functional; summary of the method: as §3
[38] = Toxicity in athymic nude mouse xenografted with human STO cells assessed as body weight loss at 5 mg/kg, ip administrated every 7 days for 4 weeks starting from day 10 post tumor implantation; type: organism-based; conditions: in vivo; summary of the method: as §5

## COc1ccc(Cn2cc3c(c2-c2cc(OC)c(OC)c(OC)c2)CCc2cnoc2-3)cc1[N+](=O)[O-]
[1]
  growth inhibition (GI): Active

## COc1ccc(Cn2cc3c(c2-c2ccccc2)CCc2cnoc2-3)cc1
[1]
  growth inhibition (GI): Active

## COc1ccc(Cn2cc3c(c2-c2cc(OC)c(OC)c(OC)c2)CCc2cnoc2-3)cc1
[1]
  growth inhibition (GI): Active

## COc1ccc(Cn2cc3c(c2-c2ccc(OC)cc2)CCc2cnoc2-3)cc1
[1]
  growth inhibition (GI): Active

## COc1ccc(Cn2cc3c(c2-c2ccccc2)CCc2cnoc2-3)cc1N
[1]
  growth inhibition (GI): Active

## COc1ccc(Cn2cc3c(c2-c2ccc(O)cc2)CCc2cnoc2-3)cc1
[1]
  growth inhibition (GI): Active

## CC(=O)O[C@H]1C(=O)[C@@]2(C)[C@H]([C@H](OC(=O)c3ccccc3)[C@]3(O)C[C@H](OC(=O)[C@H](O)[C@@H](NC(=O)c4ccccc4)c4ccccc4)C(C)=C1C3(C)C)[C@]1(OC(C)=O)CO[C@@H]1C[C@@H]2O [PACLITAXEL]
[2]
  Activity: Active
[3]
  Activity: Active
[4]
  Activity: Active
[5]
  Activity: Active
[6]
  Activity: Active
[7]
  Activity: Active
[8]
  Activity: Active
[9]
  Activity: 30 - 50%
[10]
  Activity: 30 - 50%

## CCC1=C[C@@H]2CN(C1)Cc1c([nH]c3ccccc13)[C@@](C(=O)OC)(c1cc3c(cc1OC)N(C)[C@H]1[C@@](O)(C(=O)OC)[C@H](OC(C)=O)[C@]4(CC)C=CCN5CC[C@]31[C@@H]54)C2 [VINORELBINE]
[2]
  Activity: Active
[3]
  Activity: Active
[11]
  inhibition: Active
[5]
  Activity: Active
[12]
  Activity: 30 - 50%
[6]
  Activity: Active
[7]
  Activity: Active
[8]
  Activity: Active
[13]
  inhibition: Active
[14]
  inhibition: Active
[15]
  Activity: 30 - 50%

## COc1ccc(Cn2cc3c(c2-c2cc(OC)c(OC)c(OC)c2)CCc2cnoc2-3)cc1N
[16]
  Activity: Tde
[17]
  Activity: Active
[18]
  inhibition: Active
[19]
  Activity: Tde
[20]
  pIC50: 6.89
[21]
  Activity: Tde
[22]
  inhibition: Active
[23]
  Activity: Tde
[1]
  growth inhibition (GI): Active
[24]
  fold change (FC): 35
[25]
  Activity: 30 - 50%
[11]
  inhibition: Active
[26]
  Activity: Active
[27]
  Activity: 30 - 50%
[28]
  Activity: Non-Toxic
[29]
  fold change (FC): 38.5
[30]
  inhibition in vivo at 5 mg/kg: 59%
[31]
  Activity: Active
[32]
  Activity: Active
[33]
  Activity: Non-Toxic
[34]
  Activity: Active
[35]
  pIC50: 6.80
[36]
  pIC50: < 4.00
[37]
  pIC50: 7.15
[38]
  Activity: Non-Toxic
